Source: ChEMBL document CHEMBL1129567, “Structure-based design of novel, urea-containing FKBP12 inhibitors” (J Med Chem, 1996)

molecular target: Peptidyl-prolyl cis-trans isomerase FKBP1A (Homo sapiens, UniProt P62942); experiment: Apparent inhibition constant of Wild-type human recombinant FK506 binding protein 12; conditions: read-out: Ki app
How it was run: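 Wild-type human recombinant FKBP12 (E. coli-expressed, purified), 90 nM, chymotrypsin-coupled continuous spectrophotometric cis-trans isomerase assay with 100 µM cis succinyl-Ala-Leu-Pro-Phe-p-nitroanilide (stock in trifluoroethanol/240 mM LiCl) at 10 or 15 °C. Buffer: 50 mM HEPES pH 8.0, 100 mM NaCl, 100 µM 2-mercaptoethanol, 1% DMSO, 6 mg/mL chymotrypsin. Read for 5 min. Fit to competitive tight-binding equation corrected for uncatalyzed isomerization.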

Chain of Peptidyl-prolyl cis-trans isomerase FKBP1A (P62942 whole entry): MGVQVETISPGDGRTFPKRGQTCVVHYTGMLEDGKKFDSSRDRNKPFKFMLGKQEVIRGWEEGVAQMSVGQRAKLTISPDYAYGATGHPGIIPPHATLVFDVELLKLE

Row | Structure (SMILES) | Ki [nM]
1 | COC(=O)[C@@H]1CCC[C@H]2CCN(Cc3ccccc3)C(=O)N21 | 67000
2 | CC1(CNC(=O)N2CCCC[C@H]2C(=O)OCc2cccc(Oc3ccccc3)c2)CCCCC1 | 200
3 | COc1cccc(CCCOC(=O)[C@@H]2CCCCN2C(=O)NCC(C)(C)C)c1 | 370
4 | CCCN1CC[C@@H]2CCC[C@@H](C(=O)OCc3ccccc3)N2C1=O | 24000
5 | CCCN1CC[C@@H]2CCC[C@@H](C(=O)OC)N2C1=O | 83000
6 | CC(C)(C)CNC(=O)N1CCCC[C@H]1C(=O)O[C@H](CCc1ccccc1)c1ccccc1 | 350
7 | O=C(OCc1ccccc1)[C@@H]1CCCCN1C(=O)NCc1ccccc1 | 6500
8 | O=C(OCc1ccccc1)[C@@H]1CCC[C@H]2CCN(Cc3ccccc3)C(=O)N21 | 14000
9 | CC1(CNC(=O)N2CCCC[C@H]2C(=O)OCCCCc2ccccc2)CCCCC1 | 120
10 | COc1cc(CCCOC(=O)[C@@H]2CCCCN2C(=O)NCC(C)(C)C)cc(OC)c1OC | 390

The remaining lines, values ahead:

Row | Ki [nM] | Structure (SMILES)
11 | 220 | CC(C)(C)CNC(=O)N1CCCC[C@H]1C(=O)OCc1cccc(Oc2ccccc2)c1
12 | 790 | CC(C)(C)CNC(=O)N1CCCC[C@H]1C(=O)OCc1ccccc1
13 | 550 | CC1(CNC(=O)N2CCCC[C@H]2C(=O)OCc2ccccc2)CCCCC1
14 | 8400 | CC(C)(CO)CNC(=O)N1CCCC[C@H]1C(=O)OCc1ccccc1
15 | 150 | CC(C)(C)CNC(=O)N1CCCC[C@H]1C(=O)OCCCCc1ccccc1
16 | 7200 | C=C(C)CNC(=O)N1CCCC[C@H]1C(=O)OCc1ccccc1
17 | 570 | CC1(CNC(=O)N2CCCC[C@H]2C(=O)OCc2ccccc2)CCCC1
